Experimental data as given in ChEMBL document CHEMBL3352121, “Modulation of Activity Profiles for Largazole-Based HDAC Inhibitors through Alteration of Prodrug Properties” (ACS Med Chem Lett, 2014).
The source made the active and inactive calls. No cut-off for these calls is given here.

How the values were obtained:
Serum [1] = experiment: Drug metabolism in mouse serum treated with largazole assessed as compound formation after 0.25 to 1440 mins by HPLC-MS method; type: ADME, cell-free
[2] = Drug level in human HCT116 cells protein lysate solution treated with 25 ug/mL compound 6 assessed as compound formation after 4 hrs by HPLC-MS method; type: ADME, cell-based; conditions: hct-116, 4 h
[3] = Drug level in human HCT116 cells protein lysate solution treated with 25 ug/mL largazole assessed as compound formation after 30 mins by HPLC-MS method; type: ADME, cell-based; conditions: hct-116, 0.5 h
Histone deacetylase 11 = biological target: T1, Histone deacetylase 11 (Homo sapiens, UniProt Q96DB2); experiment: Inhibition of HDAC11 (unknown origin) incubated for 3 hrs in presence of BSA and in absence of DTT by fluorescence assay
T1 sequence (Q96DB2 whole entry): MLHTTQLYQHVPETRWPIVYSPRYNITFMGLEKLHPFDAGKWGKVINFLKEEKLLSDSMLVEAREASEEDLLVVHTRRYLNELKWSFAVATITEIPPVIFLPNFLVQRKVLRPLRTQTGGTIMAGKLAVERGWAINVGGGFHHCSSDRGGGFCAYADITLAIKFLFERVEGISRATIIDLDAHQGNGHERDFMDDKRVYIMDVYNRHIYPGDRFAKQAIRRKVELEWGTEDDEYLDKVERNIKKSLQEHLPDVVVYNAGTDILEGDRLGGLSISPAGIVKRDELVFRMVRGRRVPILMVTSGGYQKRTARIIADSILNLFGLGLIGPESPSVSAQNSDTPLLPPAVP

[4] = Drug level in tumor of human HCT116 cells xenografted nu/nu mouse treated with 10 mg/kg, po largazole assessed as compound formation by HPLC-MS method; type: ADME, organism-based, Neoplasm, HCT-116; design: dose 10 mg/kg, route oral; conditions: in vivo
[5] = Drug level in human HCT116 cells protein lysate solution treated with 25 ug/mL compound 4 assessed as compound formation after 1 hr by HPLC-MS method; type: ADME, cell-based; conditions: hct-116, 1 h
[6] = Drug metabolism in human HCT116 cells protein lysate solution assessed as largazole thiol formation at 25 ug/mL after 4 hrs by HPLC-MS method; type: ADME, cell-based; conditions: hct-116, 4 h
[7] = Drug metabolism in tumor of human HCT116 cells xenografted nu/nu mouse assessed largazole thiol formation at 50 mg/kg, po by HPLC-MS method; conditions: in vivo
HCT-116 [8] = experiment: In vivo inhibition of HDAC in tumor of human HCT116 cells xenografted nu/nu mouse assessed as increase in histone hyperacetylation at 50 mg/kg, po after 4 to 12 hrs by immunoblotting method; type: functional, organism-based; design: dose 50 mg/kg
In short: (§1)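 Mice bearing HCT116 xenografts were dosed intraperitoneally at 10 or 50 mg/kg, or orally at 50 mg/kg. Tumors were excised at 4, 12 and 24 h. Histone hyperacetylation in the tumors was assessed by immunoblot, n = 2.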

[9] = biological target: Histone deacetylase (Homo sapiens) (UniProt Q13547+O15379+Q9UBN7+Q92769+Q9UQL6+Q8WUI4+Q9BY41+Q96DB2+P56524+Q9UKV0+Q969S8); experiment: Inhibition of HDAC in human HCT116 cells assessed as increase in histone H3 (Lys9/14) hyperacetylation at 320 pM to 10 uM after 8 to 24 hrs by immunoblotting method; type: cell-based; conditions: HCT-116
In short: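 HCT116 cells were treated across a dose range, then harvested at 8 and 24 h post-treatment. Cellular HDAC inhibition was read as histone H3 (Lys9/14) hyperacetylation by immunoblot.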

Serum [10] = experiment: Drug metabolism in mouse serum assessed as largazole thiol formation after 0.25 to 1440 mins by HPLC-MS method; type: ADME, cell-free
HCT-116 [11] = experiment: In vivo inhibition of HDAC in tumor of human HCT116 cells xenografted nu/nu mouse assessed as increase in histone hyperacetylation at 50 mg/kg, ip after 24 hrs by immunoblotting method; type: functional, organism-based; design: dose 50 mg/kg; in short: as §1
HCT-116 [12] = experiment: In vivo inhibition of HDAC in tumor of human HCT116 cells xenografted nu/nu mouse assessed as increase in histone hyperacetylation at 10 mg/kg, ip after 24 hrs by immunoblotting method; type: functional, organism-based; design: dose 10 mg/kg; in short: as §1

Compound: CC(C)[C@@H]1NC(=O)[C@]2(C)CSC(=N2)c2csc(n2)CNC(=O)C[C@@H](/C=C/CCS)OC1=O [LARGAZOLE THIOL]
- Drug metabolism (Serum [1]): metabolite_detected
- Drug metabolism [2]: metabolite_detected
- Drug metabolism [3]: metabolite_detected
- IC50 (Histone deacetylase 11): 3 nM
- Drug metabolism [4]: metabolite_detected
- Drug metabolism [5]: metabolite_detected

Compound: CC(C)[C@@H]1NC(=O)[C@]2(C)CSC(=N2)c2csc(n2)CNC(=O)C[C@@H](/C=C/CCSSC[C@H](NC(=O)OC(C)(C)C)C(=O)O)OC1=O
- Drug metabolism [6]: metabolite_detected
- Drug metabolism [7]: metabolite_notdetected
- inhibition (HCT-116 [8]): inactive
- inhibition [9]: Active
- Drug metabolism (Serum [10]): metabolite_notdetected
- inhibition (HCT-116 [11]): Active
- inhibition (HCT-116 [12]): Active
